The subject of data set [1] is Hepatitis C virus. Kind of data set: Inhibition of wild type recombinant C terminal His6-tagged HCV1b NS5B Cdelta21 RNA dependent RNA polymerase activity expressed in Escherichia coli JM109 (DE3) using poly rA/U12 template primer by liquid scintillation counting. Particulars: JM 109. Details: species or system Hepatitis C virus subtype 1b. Summed up: (§1)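 Radiometric RdRp assay with His6-tagged NS5BCΔ21 (wild type or P495L, M423T, M414T mutants) purified from E. coli JM109(DE3) by Ni-NTA. Template-primer poly rA/U12. Compounds diluted serially in DMSO. Started with 1.0 mM MnCl2, stopped with ice-cold 10% TCA plus 0.5 mM pyrophosphate. Incorporated UTP TCA-precipitated on GF-B filters and scintillation counted. Activity set relative to DMSO control. IC50 from nonlinear fit of 8–12 concentrations, duplicate, two independent experiments.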

The nature of data set [2]: Cytotoxicity against BHK cells assessed as cell viability by firefly luciferase reporter gene assay. Particulars: hamster. Format: cell-based, Mesocricetus auratus. Summed up:
(§2)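 BHK-NS5B-FRLuc reporter cells (DMEM, 10% heat-inactivated FBS, G418 1 mg/mL, blasticidin 10 µg/mL, 37°C, 5% CO2) treated with 100 µM compound or matching 1% DMSO for 42 hr. Lysates read by dual luciferase. Viability taken as firefly signal versus DMSO. Polymerase inhibition taken as percent reduction of Renilla/firefly ratio versus DMSO. At least three independent experiments in duplicate.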
Background: In a reporter assay the amount or activity of a reporter protein is the signal.

The test system of data set [3] is Hepatitis C virus. In words: Ratio of IC50 for recombinant HCV1b NS5B Cdelta21 RNA dependent RNA polymerase P495L mutant TP1 binding site to IC50 for wild type recombinant C terminal His6-tagged HCV1b NS5B Cdelta21 RNA dependent RNA polymerase. Details: species or system Hepatitis C virus subtype 1b.
Data set [4] concerns Hepatitis C virus. In words: Inhibition of recombinant HCV1b NS5B Cdelta21 RNA dependent RNA polymerase M414T mutant PP1 binding site using poly rA/U12 template primer by liquid scintillation counting. Also on record: species or system Hepatitis C virus subtype 1b. Summed up: as §1
In data set [5] the test system is Hepatitis C virus. Kind of data set: Inhibition of recombinant HCV1b NS5B Cdelta21 RNA dependent RNA polymerase M423T mutant TP2 binding site using poly rA/U12 template primer by liquid scintillation counting. Also on record: species or system Hepatitis C virus subtype 1b. Summed up: as §1
Data set [6] concerns Hepatitis C virus. Kind of data set: Inhibition of recombinant HCV1b NS5B Cdelta21 RNA dependent RNA polymerase P495L mutant TP1 binding site using poly rA/U12 template primer by liquid scintillation counting. Details: species or system Hepatitis C virus subtype 1b. Summed up:
as §1

The test system of the next data set is BHK. In words: Inhibition of intracellular HCV NS5B RNA dependent RNA polymerase activity expressed in BHK cells at 100 uM after 42 hrs by renilla luciferase reporter gene assay. Format: cell-based. Particulars: Hepacivirus hominis. Summed up: as §2
Data set [7] deals with Hepatitis C virus. Kind of data set: Inhibition of wild type recombinant C terminal His6-tagged HCV1b NS5B Cdelta21 RNA dependent RNA polymerase activity expressed in Escherichia coli JM109 (DE3) at 100 uM using poly rA/U12 template primer by liquid scintillation counting. Also on record: species or system Hepatitis C virus subtype 1b. Summed up:
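Radiometric RdRp assay with wild-type NS5BCΔ21 (genotype 1b), C-terminal His6, Ni-NTA purified from E. coli JM109(DE3); poly rA/U12 template-primer. Compounds from 10 mM DMSO stocks, single-point at 100 µM. Started with 1.0 mM MnCl2, stopped with ice-cold 10% TCA/0.5 mM pyrophosphate. Incorporated radioactive UTP TCA-precipitated on GF-B filters, scintillation-counted; activity relative to DMSO control set at 100%.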

For data set [8], the system named is Hepatitis C virus. In words: Ratio of IC50 for recombinant HCV1b NS5B Cdelta21 RNA dependent RNA polymerase M423T mutant TP2 binding site to IC50 for wild type recombinant C terminal His6-tagged HCV1b NS5B Cdelta21 RNA dependent RNA polymerase. Also on record: species or system Hepatitis C virus subtype 1b.
In data set [9] the test system is Hepatitis C virus. Kind of data set: Ratio of IC50 for recombinant HCV1b NS5B Cdelta21 RNA dependent RNA polymerase M414T mutant PP1 binding site to IC50 for wild type recombinant C terminal His6-tagged HCV1b NS5B Cdelta21 RNA dependent RNA polymerase. Also on record: species or system Hepatitis C virus subtype 1b.

Molecules are shown by their SMILES. The source made the active and inactive calls. The rule behind the calls is not given here.

As usually defined, the IC50 is the concentration needed to halve the response being measured. With `COc1cc(O)c2c(c1)oc(=O)c1c3cc(O)c(O)cc3oc21` [WEDELOLACTONE], the IC50 in the data set with Hepatitis C virus [1] worked out at 34 µM.
For orientation: CC50 means the concentration that lowers cell viability or growth by half. The inhibition is the percentage by which the read-out fell short of the control. Consider `Cn1cc(C(=O)N2CCN(C(=O)c3ccc(F)cc3F)CC2)c2nn(-c3ccccc3)c(=O)c-2c1`, for which the cytotoxic concentration (CC50) in data set [2] was above 100 µM. Further, the “Ratio IC50” value with Hepatitis C virus [3] is “<=1.4”; in the data set with Hepatitis C virus [8] it was above 4.5; in the data set on Hepatitis C virus [9], “<=1.4”. Further, the IC50 in the data set on Hepatitis C virus [4] is 44.8 µM; in the data set on Hepatitis C virus [5], above 250 µM; in the data set with Hepatitis C virus [6], 41 µM; in the data set with Hepatitis C virus [1] it was 39.5 µM. The inhibition in the data set on BHK came out at 43.3%. Besides, the inhibition at 100 µM with Hepatitis C virus [7] is at least 50%.
With `O=C(CCS(=O)(=O)c1ccccc1)N1CCN(C(=O)CCS(=O)(=O)c2ccccc2)CC1`, the CC50 in data set [2] is above 100 µM. Further, the “Ratio IC50” value in the data set with Hepatitis C virus [3] is listed as “<=1.4”; in the data set on Hepatitis C virus [8], above 4.5; in the data set on Hepatitis C virus [9] it was “<=1.4”. The IC50 with Hepatitis C virus [4] was 37.8 µM; in the data set on Hepatitis C virus [5], above 250 µM; with Hepatitis C virus [6], 33.5 µM; with Hepatitis C virus [1] it was 33.1 µM. In addition, in the data set on BHK, the inhibition was determined as 42.1%. Also, the inhibition at 100 µM with Hepatitis C virus [7] is at least 50%.
`CCOC(=O)/C(C#N)=C\c1cn(CCC(=O)O)nc1-c1ccc(F)cc1`: the 50% cytotoxic concentration (CC50) in data set [2] was above 100 µM. Besides, the “Ratio IC50” value in the data set with Hepatitis C virus [3] is recorded as “<=1.4”; with Hepatitis C virus [8], above 4.5; in the data set with Hepatitis C virus [9], “<=1.4”. The IC50 in the data set with Hepatitis C virus [4] is 28.6 µM; in the data set with Hepatitis C virus [5], above 250 µM; with Hepatitis C virus [6] it was 34.3 µM; in the data set on Hepatitis C virus [1], 33 µM. Also, the inhibition in the data set with BHK amounted to 44.2%. Moreover, in the data set on Hepatitis C virus [7], the inhibition at 100 µM is at least 50%.
Turning to `C/C(=N\Nc1ncnc2ccccc12)C(=O)O`, the CC50 in [2] was above 100 µM. Besides, the “Ratio IC50” value with Hepatitis C virus [3] is given as “<=1.4”; in the data set on Hepatitis C virus [8], 7.9; with Hepatitis C virus [9], “<=1.4”. For the same compound, the IC50 in the data set on Hepatitis C virus [4] is 22.9 µM; with Hepatitis C virus [5], 127 µM; with Hepatitis C virus [6], 14.2 µM; in the data set with Hepatitis C virus [1], 16 µM. The compound further came in with an inhibition in the data set with BHK of 62.4%. In addition, in the data set on Hepatitis C virus [7], the inhibition at 100 µM is at least 50%.
Regarding `O=C(O)c1ccc(Nc2nnc(-c3ccccc3)c(=O)[nH]2)cc1O`, the cytotoxic concentration (CC50) in [2] is above 100 µM. Moreover, the figures for the “Ratio IC50” value in the data set on Hepatitis C virus [3], in the data set with Hepatitis C virus [8] and in the data set with Hepatitis C virus [9] were “<=1.4”, above 4.5 and “<=1.4”, respectively. The half-maximal inhibitory concentration (IC50) with Hepatitis C virus [4] was 52.1 µM; in the data set with Hepatitis C virus [5] it was above 250 µM; in the data set with Hepatitis C virus [6], 40.6 µM; in the data set on Hepatitis C virus [1] it was 46.2 µM. The inhibition in the data set on BHK stood at 45.1%. Besides, in the data set on Hepatitis C virus [7], the inhibition at 100 µM is at least 50%.
For the compound `CC1CS(=O)(=O)N(c2ccc(S(=O)(=O)Nc3cccc4cccnc34)cc2)C1=O` (stereo unspecified), the CC50 in [2] was above 100 µM. Moreover, the “Ratio IC50” value in the data set on Hepatitis C virus [3] is given as “<=1.4”; with Hepatitis C virus [8], above 4.5; with Hepatitis C virus [9], “<=1.4”. In addition, the 50% inhibitory concentration (IC50) is 36.1 µM in the data set with Hepatitis C virus [4], above 250 µM in the data set with Hepatitis C virus [5], 43 µM in the data set with Hepatitis C virus [6] and 36.7 µM in the data set with Hepatitis C virus [1]. Further, the inhibition with BHK was 40.5%. Besides, the inhibition at 100 µM in the data set with Hepatitis C virus [7] is at least 50%.
`COc1cc(/C=N/Nc2ccccc2C(=O)O)cc(Br)c1O`: in data set [2], the CC50 is above 100 µM. Besides, the “Ratio IC50” value is reported as “<=1.4” in the data set with Hepatitis C virus [3], 8.5 in the data set with Hepatitis C virus [8] and “<=1.4” with Hepatitis C virus [9]. In addition, the 50% inhibitory concentration (IC50) in the data set on Hepatitis C virus [4] stood at 23.7 µM; in the data set with Hepatitis C virus [5], 172 µM; in the data set with Hepatitis C virus [6], 19.2 µM; in the data set with Hepatitis C virus [1], 20.3 µM. In the data set with BHK, this compound registered an inhibition of 57.8%. Further, the inhibition at 100 µM in the data set on Hepatitis C virus [7] was at least 50%.
Turning to `Cc1cc(O)c(C(c2ccc(Cl)c(Cl)c2)c2c(O)cc(C)oc2=O)c(=O)o1`, the CC50 in [2] is above 100 µM. Besides, the “Ratio IC50” value in the data set with Hepatitis C virus [3] is “<=1.4”; in the data set with Hepatitis C virus [8] it was above 4.5; in the data set on Hepatitis C virus [9], “<=1.4”. In addition, the half-maximal inhibitory concentration (IC50) is 62.4 µM with Hepatitis C virus [4], above 250 µM in the data set on Hepatitis C virus [5], 63.8 µM in the data set with Hepatitis C virus [6] and 56.8 µM in the data set with Hepatitis C virus [1]. Moreover, in the data set on BHK, the inhibition result is “inactive”. Moreover, the inhibition at 100 µM with Hepatitis C virus [7] was at least 50%.

The values above are taken from ChEMBL document CHEMBL2150918, “Discovery of new scaffolds for rational design of HCV NS5B polymerase inhibitors” (Eur J Med Chem, 2012).
